Experimental data from ChEMBL document CHEMBL3045213, “Antifungal activity of thiophenes from Echinops ritro” (J Agric Food Chem, 2006).
The source made the active and inactive calls. No cut-off for these calls is given here.

Legend:
[1] = system: Colletotrichum gloeosporioides; assay: Growth inhibition of Colletotrichum gloeosporioides at 0.3 to 30 uM after 48 hr by 96-well microtiter based microdilution method; format: functional, organism-based
Method in brief: (§1)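 Conidia from 7-10-day-old PDA cultures adjusted photometrically (%T at 625 nm) to 1.0 × 10^6 conidia/mL. Compounds dissolved in 95% ethanol at 12 mM (stock) and diluted 1:4 with MOPS-buffered RPMI. Final concentrations were 0.3, 3.0, 30.0 µM in 96-well plates. Incubated at 24 °C with a 12-h photoperiod. Growth was read as absorbance at 620 nm at 48 h. Percent inhibition was pooled from two experiments replicated in time. Controls were broth+inoculum and solvent+broth wells.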

Fusarium oxysporum [2] = assay: Growth inhibition of Fusarium oxysporum at 0.3 to 30 uM after 48 hr by 96-well microtiter based microdilution method; format: functional, organism-based; method in brief: as §1
Phomopsis obscurans [3] = assay: Antifungal activity against Phomopsis obscurans after 72 hr by 96-well microtiter based microdilution method; format: functional, organism-based; conditions: Paraphomopsis obscurans
Method in brief: (§2)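 Conidia from 7–10-day PDA cultures (24 °C, 12-h photoperiod) were counted photometrically from %T at 625 nm. Compounds were taken from 12 mM stocks in 95% ethanol, diluted 1:4 in MOPS-buffered RPMI, and tested at six final concentrations (1.55–50.0 µM) with incubation under the same growth conditions.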

Phomopsis viticola [4] = assay: Antifungal activity against Phomopsis viticola after 72 hr by 96-well microtiter based microdilution method
Fusarium oxysporum [5] = assay: Antifungal activity against Fusarium oxysporum after 48 hr by 96-well microtiter based microdilution method; format: functional, organism-based; method in brief: as §2
Fusarium oxysporum [6] = assay: Antifungal activity against Fusarium oxysporum after 72 hr by 96-well microtiter based microdilution method; format: functional, organism-based; method in brief: as §2
Phomopsis obscurans [7] = assay: Antifungal activity against Phomopsis obscurans after 48 hr by 96-well microtiter based microdilution method; format: functional, organism-based; conditions: Paraphomopsis obscurans; method in brief: as §2
[8] = system: Colletotrichum gloeosporioides; assay: Antifungal activity against Colletotrichum gloeosporioides after 72 hr by 96-well microtiter based microdilution method; format: functional, organism-based; method in brief: as §2
Botrytis cinerea [9] = assay: Antifungal activity against Botryotinia fuckeliana after 72 hr by 96-well microtiter based microdilution method; format: functional, organism-based; method in brief: as §2
Botrytis cinerea [10] = assay: Antifungal activity against Botryotinia fuckeliana after 48 hr by 96-well microtiter based microdilution method; format: functional, organism-based; method in brief: as §2
Colletotrichum acutatum [11] = assay: Antifungal activity against Colletotrichum acutatum after 72 hr by 96-well microtiter based microdilution method; format: functional, organism-based; method in brief: as §2
Colletotrichum acutatum [12] = assay: Antifungal activity against Colletotrichum acutatum after 48 hr by 96-well microtiter based microdilution method; format: functional, organism-based; method in brief: as §2
[13] = system: Colletotrichum gloeosporioides; assay: Antifungal activity against Colletotrichum gloeosporioides after 48 hr by 96-well microtiter based microdilution method; format: functional, organism-based; method in brief: as §2
Phomopsis viticola [14] = assay: Antifungal activity against Phomopsis viticola after 48 hr by 96-well microtiter based microdilution method
Colletotrichum fragariae [15] = assay: Antifungal activity against Colletotrichum fragariae after 72 hr by 96-well microtiter based microdilution method; format: functional, organism-based; method in brief: as §2
Colletotrichum fragariae [16] = assay: Antifungal activity against Colletotrichum fragariae after 48 hr by 96-well microtiter based microdilution method; format: functional, organism-based; method in brief: as §2
[17] = system: Colletotrichum gloeosporioides; assay: Growth inhibition of Colletotrichum gloeosporioides at 30 uM after 48 hr by 96-well microtiter based microdilution method; format: functional; conditions: read-out: GI; method in brief: as §1
Fusarium oxysporum [18] = assay: Growth inhibition of Fusarium oxysporum at 30 uM after 48 hr by 96-well microtiter based microdilution method; format: functional; conditions: read-out: GI; method in brief: as §1
[19] = system: Colletotrichum gloeosporioides; assay: Growth inhibition of Colletotrichum gloeosporioides at 3 uM after 48 hr by 96-well microtiter based microdilution method; format: functional; conditions: read-out: GI
Method in brief: (§3)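 Three-point broth microdilution used final concentrations of 0.3, 3.0 and 30.0 µM, diluted from 12 mM ethanol stocks into MOPS-buffered RPMI. Conidial inoculum was counted photometrically at 625 nm and incubated at 24 °C with a 12-h photoperiod. A620 was read at 48 h and converted to percent growth inhibition. Controls were inoculated broth wells and solvent wells without inoculum.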

Fusarium oxysporum [20] = assay: Growth inhibition of Fusarium oxysporum at 0.3 uM after 48 hr by 96-well microtiter based microdilution method; format: functional; conditions: read-out: GI
Method in brief: (§4)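 F. oxysporum conidia (photometric count, %T 625 nm) were tested in MOPS-buffered RPMI broth microdilution at final concentrations of 0.3, 3.0 and 30.0 µM, diluted from 12 mM ethanol stocks. Plates were incubated at 24 °C with a 12-h photoperiod, and A620 was read at 48 h. Mean percent growth inhibition was pooled from two experiments replicated in time.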

Fusarium oxysporum [21] = assay: Growth inhibition of Fusarium oxysporum at 3 uM after 48 hr by 96-well microtiter based microdilution method; format: functional; conditions: read-out: GI; method in brief: as §4
Colletotrichum acutatum [22] = assay: Growth inhibition of Colletotrichum acutatum at 3 uM after 48 hr by 96-well microtiter based microdilution method; format: functional, organism-based; method in brief: as §3
Colletotrichum fragariae [23] = assay: Growth inhibition of Colletotrichum fragariae at 3 uM after 48 hr by 96-well microtiter based microdilution method; format: functional, organism-based; method in brief: as §3

C(#C[C@@H]1CC[C@@H]1C#Cc1ccc(-c2cccs2)s1)c1ccc(-c2cccs2)s1
growth inhibition (GI) [1]: inactive | growth inhibition (GI) (Fusarium oxysporum [2]): inactive

CC(C)CC(=O)OCCC#Cc1ccc(-c2cccs2)s1
growth inhibition (GI) [1]: inactive | growth inhibition (GI) (Fusarium oxysporum [2]): inactive

O=C1C2CC=CCC2C(=O)N1SC(Cl)(Cl)Cl (stereo not given) [CAPTAN]
IC50 (Phomopsis obscurans [3]): 3.9 µM | IC50 (Phomopsis viticola [4]): 20 µM | IC50 (Fusarium oxysporum [5]): 2.2 µM | IC50 (Fusarium oxysporum [6]): 5.8 µM | IC50 (Phomopsis obscurans [7]): 2.4 µM | IC50 [8]: < 1.6 µM | IC50 (Botrytis cinerea [9]): < 1.6 µM | IC50 (Botrytis cinerea [10]): < 1.6 µM | IC50 (Colletotrichum acutatum [11]): 2.1 µM | IC50 (Colletotrichum acutatum [12]): < 1.6 µM | IC50 [13]: < 1.6 µM | IC50 (Phomopsis viticola [14]): 18 µM | IC50 (Colletotrichum fragariae [15]): 2.1 µM | IC50 (Colletotrichum fragariae [16]): < 1.6 µM

CC#CC#Cc1ccc(C#CCCO)s1
IC50 (Phomopsis obscurans [3]): 13.5 µM | IC50 (Phomopsis viticola [4]): 4 µM | inhibition of growth at 30 µM [17]: 100% | inhibition of growth at 30 µM (Fusarium oxysporum [18]): 100% | IC50 (Fusarium oxysporum [5]): 9.5 µM | IC50 (Fusarium oxysporum [6]): 20 µM | IC50 (Phomopsis obscurans [7]): 2.9 µM | growth inhibition (GI) [1]: Active | IC50 [8]: 6 µM | IC50 (Botrytis cinerea [9]): 41 µM | IC50 (Botrytis cinerea [10]): 29.4 µM | IC50 (Colletotrichum acutatum [11]): 19.2 µM | IC50 (Colletotrichum acutatum [12]): 3.5 µM | IC50 [13]: 2.6 µM | growth inhibition (GI) (Fusarium oxysporum [2]): Active | IC50 (Phomopsis viticola [14]): < 1.6 µM | IC50 (Colletotrichum fragariae [15]): 12.5 µM | IC50 (Colletotrichum fragariae [16]): 4.4 µM

CC#CC#Cc1ccc(C#CC(Cl)COC(C)=O)s1 (stereo not given)
inhibition of growth at 30 µM [17]: 81% | inhibition of growth at 30 µM (Fusarium oxysporum [18]): 82% | growth inhibition (GI) [1]: Active | growth inhibition (GI) (Fusarium oxysporum [2]): Active

C(#C[C@@H]1CC[C@H]1C#Cc1ccc(-c2cccs2)s1)c1ccc(-c2cccs2)s1
growth inhibition (GI) [1]: inactive | growth inhibition (GI) (Fusarium oxysporum [2]): inactive

OCCC#Cc1ccc(-c2cccs2)s1
growth inhibition (GI) [1]: Active | growth inhibition (GI) (Fusarium oxysporum [2]): Active

c1csc(-c2ccc(-c3cccs3)s2)c1 [ALPHA-TERTHIENYL]
inhibition of growth at 3 µM [19]: 98% | inhibition of growth at 0.3 µM (Fusarium oxysporum [20]): 25% | IC50 (Phomopsis obscurans [3]): 9.6 µM | IC50 (Phomopsis viticola [4]): < 6.3 µM | inhibition of growth at 3 µM (Fusarium oxysporum [21]): 98% | growth inhibition (GI) (Colletotrichum acutatum [22]): Active | IC50 (Fusarium oxysporum [5]): 5 µM | growth inhibition (GI) (Colletotrichum fragariae [23]): Active | IC50 (Fusarium oxysporum [6]): > 50 µM | IC50 (Phomopsis obscurans [7]): 7.2 µM | growth inhibition (GI) [1]: Active | IC50 [8]: < 1.6 µM | IC50 (Botrytis cinerea [9]): > 50 µM | IC50 (Botrytis cinerea [10]): > 50 µM | IC50 (Colletotrichum acutatum [11]): 5.3 µM | IC50 (Colletotrichum acutatum [12]): 3 µM | IC50 [13]: < 1.6 µM | growth inhibition (GI) (Fusarium oxysporum [2]): Active | IC50 (Phomopsis viticola [14]): < 6.3 µM | IC50 (Colletotrichum fragariae [15]): 9 µM | IC50 (Colletotrichum fragariae [16]): 4.9 µM

C=CC#Cc1ccc(-c2cccs2)s1
IC50 (Phomopsis obscurans [3]): > 50 µM | IC50 (Phomopsis viticola [4]): 22 µM | inhibition of growth at 30 µM [17]: 96% | inhibition of growth at 30 µM (Fusarium oxysporum [18]): 96% | IC50 (Fusarium oxysporum [5]): > 50 µM | IC50 (Fusarium oxysporum [6]): > 50 µM | IC50 (Phomopsis obscurans [7]): > 50 µM | growth inhibition (GI) [1]: Active | IC50 [8]: 10.2 µM | IC50 (Botrytis cinerea [9]): > 50 µM | IC50 (Botrytis cinerea [10]): > 50 µM | IC50 (Colletotrichum acutatum [11]): 28.5 µM | IC50 (Colletotrichum acutatum [12]): 7.6 µM | IC50 [13]: 4.2 µM | growth inhibition (GI) (Fusarium oxysporum [2]): Active | IC50 (Phomopsis viticola [14]): 19.5 µM | IC50 (Colletotrichum fragariae [15]): 46 µM | IC50 (Colletotrichum fragariae [16]): 28 µM

CC(=O)OCC(C#Cc1ccc(-c2cccs2)s1)OC(C)=O (stereo not given)
growth inhibition (GI) [1]: inactive | growth inhibition (GI) (Fusarium oxysporum [2]): inactive
